Measurements published in ChEMBL document CHEMBL4196230, “Design, Synthesis, and Blood-Brain Barrier Transport Study of Pyrilamine Derivatives as Histone Deacetylase Inhibitors” (ACS Med Chem Lett, 2018).
The source made the active and inactive calls. The calls are words filed in the database; no cut-off is given here.

Experiments:
[1] = molecular target: T1, Protein deacetylase HDAC6 (Mus musculus) (UniProt Q9Z2V5); experiment: Inhibition of mouse HDAC6 expressed in 293T cells at 100 uM using Ac-KGLGK(Ac)-MCA as substrate measured after 30 mins by fluorescence assay relative to control
T1 sequence (whole entry): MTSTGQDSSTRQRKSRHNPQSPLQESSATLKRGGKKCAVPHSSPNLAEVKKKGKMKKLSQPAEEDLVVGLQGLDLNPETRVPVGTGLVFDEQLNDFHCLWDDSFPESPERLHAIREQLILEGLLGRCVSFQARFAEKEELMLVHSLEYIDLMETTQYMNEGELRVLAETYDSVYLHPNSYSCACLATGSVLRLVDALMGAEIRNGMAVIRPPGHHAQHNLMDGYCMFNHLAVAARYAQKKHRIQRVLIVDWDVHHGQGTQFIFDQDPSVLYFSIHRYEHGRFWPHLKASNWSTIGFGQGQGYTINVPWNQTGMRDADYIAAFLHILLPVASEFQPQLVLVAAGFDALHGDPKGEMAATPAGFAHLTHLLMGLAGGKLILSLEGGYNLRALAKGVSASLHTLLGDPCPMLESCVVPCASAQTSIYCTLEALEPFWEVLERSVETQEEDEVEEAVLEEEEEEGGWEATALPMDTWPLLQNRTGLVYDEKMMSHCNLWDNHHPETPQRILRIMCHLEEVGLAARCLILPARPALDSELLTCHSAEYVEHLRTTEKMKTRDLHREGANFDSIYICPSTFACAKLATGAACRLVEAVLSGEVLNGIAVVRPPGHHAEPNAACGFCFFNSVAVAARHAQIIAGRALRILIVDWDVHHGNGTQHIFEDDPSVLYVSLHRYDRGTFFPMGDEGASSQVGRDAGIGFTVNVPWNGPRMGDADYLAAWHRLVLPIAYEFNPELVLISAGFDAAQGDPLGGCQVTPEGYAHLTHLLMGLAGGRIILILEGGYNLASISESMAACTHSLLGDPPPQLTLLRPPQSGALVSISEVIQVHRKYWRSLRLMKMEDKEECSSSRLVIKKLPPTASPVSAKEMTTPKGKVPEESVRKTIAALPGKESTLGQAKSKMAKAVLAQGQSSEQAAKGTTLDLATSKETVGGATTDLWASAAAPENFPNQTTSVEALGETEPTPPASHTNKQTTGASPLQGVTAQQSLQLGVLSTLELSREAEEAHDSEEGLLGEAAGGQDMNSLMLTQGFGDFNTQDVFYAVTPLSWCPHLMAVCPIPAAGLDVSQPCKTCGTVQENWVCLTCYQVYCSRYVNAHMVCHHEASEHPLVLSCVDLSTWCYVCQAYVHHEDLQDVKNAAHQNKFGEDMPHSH

[2] = Substrate activity at PYSOCA in human CMEC/D3 cells assessed as transporter-mediated drug uptake clearance assessed per mg protein at 37degC; type: ADME, cell-based
Summary of the method: (§1)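 Uptake by hCMEC/D3 cells followed over time at 37 °C or 4 °C. Clearance was calculated from the initial linear slope, expressed per mg protein. Mean ± S.E., n = 4.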

[3] = Substrate activity at PYSOCA in human CMEC/D3 cells assessed as transporter-mediated drug uptake clearance assessed per mg protein at 4degC measured after 30 mins; type: ADME, cell-based; settings: 0.5 h; summary of the method: as §1
[4] = Substrate activity at PYSOCA in human CMEC/D3 cells assessed as transporter-mediated drug uptake measured for 2 mins at 37degC in presence of pyrilamine; type: ADME, cell-based
[5] = Substrate activity at PYSOCA in human CMEC/D3 cells assessed as transporter-mediated drug uptake measured for 2 mins at 37degC in presence of diphenhydramine; type: ADME, cell-based
Summary of the method: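 Uptake by hCMEC/D3 cells was measured at various substrate concentrations, at 37 °C for 2 min, with or without diphenhydramine (100 µM). Data were analysed by Michaelis-Menten and Lineweaver-Burk plots using nonlinear least-squares regression (Eqs. 1 and 2). Mean ± S.E., n = 4.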

[6] = Substrate activity at PYSOCA in human CMEC/D3 cells assessed as transporter-mediated drug uptake measured for 2 mins at 37degC in presence of memantine; type: ADME, cell-based
[7] = Substrate activity at PYSOCA in human CMEC/D3 cells assessed as transporter-mediated drug uptake measured for 2 mins at 37degC in presence of tramadol; type: ADME, cell-based
[8] = Substrate activity at PYSOCA in human CMEC/D3 cells assessed as transporter-mediated drug uptake measured for 2 mins at 37degC in presence of clonidine; type: ADME, cell-based
[9] = Substrate activity at PYSOCA in human CMEC/D3 cells assessed as transporter-mediated drug uptake measured for 2 mins at 37degC in presence of varenicline; type: ADME, cell-based
[10] = Substrate activity at PYSOCA in human CMEC/D3 cells assessed as transporter-mediated drug uptake measured for 2 mins at 37degC in presence of TEA; type: ADME, cell-based
[11] = Substrate activity at PYSOCA in human CMEC/D3 cells assessed as transporter-mediated drug uptake measured for 2 mins at 37degC in presence of MPP+; type: ADME, cell-based
[12] = Substrate activity at PYSOCA in human CMEC/D3 cells assessed as transporter-mediated drug uptake measured for 2 mins at 37degC in presence of decynium-22; type: ADME, cell-based
[13] = Substrate activity at PYSOCA in human CMEC/D3 cells assessed as transporter-mediated drug uptake measured for 2 mins at 37degC in presence of L-carnitine; type: ADME, cell-based
[14] = Substrate activity at PYSOCA in human CMEC/D3 cells assessed as transporter-mediated drug uptake measured for 2 mins at 37degC in presence of choline; type: ADME, cell-based
[15] = molecular target: Histone deacetylase (Homo sapiens) (UniProt Q13547+O15379+Q9UBN7+Q92769+Q9UQL6+Q8WUI4+Q9BY41+Q96DB2+P56524+Q9UKV0+Q969S8); settings: at 10 µM

Molecule `COc1ccc(CN(CCN(C)C)c2ccc(C(=O)Nc3cc(Br)ccc3N)cn2)cc1` has an inhibition [1] of 21%.

With `COc1ccc(CN(CCN(C)C)c2ccc(C(=O)Nc3cc(-c4ccccc4)ccc3N)cn2)cc1` the inhibition [1] was 14%.

Work on `CC(/C=C/C(=O)NO)=C\[C@@H](C)C(=O)c1ccc(N(C)C)cc1` yielded an inhibition [1] of 98%.

For `COc1ccc(CN(CCN(C)C)c2ccc(C(=O)Nc3cc(Cl)ccc3N)cn2)cc1`, the inhibition [1] was 7%.

Work on `COc1ccc(CN(CCN(C)C)c2ccc(C(=O)Nc3cc(-c4ccco4)ccc3N)cn2)cc1` yielded an inhibition [1] of 15%.

`COc1ccc(CN(CCN(C)C)c2ccc(C(=O)Nc3cc(-c4cccs4)ccc3N)cn2)cc1` gave an inhibition [1] of 15%.

In the case of `CC(=O)Nc1ccc(C(=O)Nc2ccccc2N)cc1` [TACEDINALINE], the inhibition [1] is reported as 18%, the CL [2] is reported as 1.26 µL/min and the Activity [3] is reported as “Active”. For the same molecule, the Activity [4] was “Active”, the Activity [5] was “Active” and the Activity [6] was “Active”. The Activity [7] was “Active”, the Activity [8] was “Active” and the Activity [9] was “Active”. For the same molecule, the Activity [10] was “Active”, the Activity [11] was “Active” and the Activity [12] was “Active”. The Activity [13] was “Active”, the Activity [14] was “Active” and the inhibition [15] was “Active”.

For `COc1ccc(CN(CCN(C)C)c2ccc(C(=O)Nc3cc(I)ccc3N)cn2)cc1`, the inhibition [1] was 16%.
